Residues, ends and D or L forms follow the SMILES beside them. *: point of attachment. Propyl(2R-PamO,3-PamO) = CCCCCCCCCCCCCCCC(=O)OC[C@H](C*)OC(=O)CCCCCCCCCCCCCCC; X1 = CC(=O)NCCCOCCOCCOCCCNC(=O)COCC(=O)*
Assays:
[1] = target: T1, Toll-like receptor 2 (Homo sapiens, UniProt O60603); test: Agonist activity at human TLR2 expressed in HEK293 cells assessed as induction of NF-kappaB signaling after 24 hrs by luminescence based luciferase reporter gene assay
[2] = target: T1, Toll-like receptor 2; test: Displacement of Eu-DTPA from human TLR2 expressed in SU.86.86 cells after 1 hr
[3] = target: T1, Toll-like receptor 2; test: Displacement of Eu-DTPA from human TLR2 expressed in HEK293 cells after 1 hr
Procedure, shortened: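 Live-cell europium TRF competition binding in HEK-293/hTLR2 (poly-D-lysine plates) or SU.86.86 cells grown 2 days to ~80% confluence. Unlabeled ligand 1 μM to 0.01 nM plus 90 nM Eu-DTPA-labeled tracer, 1 h at 37°C; three washes, enhancement solution 30 min at 37°C, read at 340 nm excitation/615 nm emission with time delay.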

T1 sequence (O60603 whole entry): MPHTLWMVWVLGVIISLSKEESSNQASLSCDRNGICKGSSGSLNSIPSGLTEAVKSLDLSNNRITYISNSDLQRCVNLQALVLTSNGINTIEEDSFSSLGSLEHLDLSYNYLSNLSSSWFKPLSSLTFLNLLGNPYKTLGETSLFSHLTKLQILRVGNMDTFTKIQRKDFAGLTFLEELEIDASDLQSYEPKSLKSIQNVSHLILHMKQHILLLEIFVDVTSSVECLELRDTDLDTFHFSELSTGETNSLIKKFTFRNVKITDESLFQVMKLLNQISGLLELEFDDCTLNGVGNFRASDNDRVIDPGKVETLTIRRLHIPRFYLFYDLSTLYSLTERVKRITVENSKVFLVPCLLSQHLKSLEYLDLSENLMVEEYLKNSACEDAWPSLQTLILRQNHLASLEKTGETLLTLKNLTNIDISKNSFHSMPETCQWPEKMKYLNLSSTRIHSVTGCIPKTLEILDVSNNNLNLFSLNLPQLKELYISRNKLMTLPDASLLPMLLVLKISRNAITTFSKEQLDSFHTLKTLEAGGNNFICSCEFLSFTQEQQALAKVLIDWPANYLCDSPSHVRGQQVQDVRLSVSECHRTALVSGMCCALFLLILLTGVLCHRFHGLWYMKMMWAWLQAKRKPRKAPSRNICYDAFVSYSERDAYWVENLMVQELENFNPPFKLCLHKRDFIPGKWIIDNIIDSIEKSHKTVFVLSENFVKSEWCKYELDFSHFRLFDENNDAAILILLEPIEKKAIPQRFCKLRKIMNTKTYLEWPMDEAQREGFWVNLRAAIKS

SMILES | EC50 [1] | Ki [2] | Ki [3]
CCCCCCCCCCCCCCCC(=O)OC[C@H](CSC[C@H](NC(=O)COCC(=O)NCCCOCCOCCOCCCNC(C)=O)C(=O)N[C@@H](CO)C(=O)N[C@@H](CCCNC(=N)N)C(=O)N[C@@H](Cc1ccccc1)C(=O)N[C@@H](CC(=O)O)C(=O)N[C@@H](CCC(=O)O)C(=O)N[C@@H](CC(=O)O)C(=O)N[C@@H](CC(=O)O)C(=O)N[C@@H](CC(C)C)C(=O)N[C@@H](CCC(=O)O)C(N)=O)OC(=O)CCCCCCCCCCCCCCC (X1-C(Propyl(2R-PamO,3-PamO))SRFDEDDLE-NH2) | 25 nM |  | 
CCCCCCCCCCCCCCCC(=O)OCC(CSCC(NC(=O)COCC(=O)NCCCOCCOCCOCCCNC(=O)CCSC1CC(=O)N(CCNC(=O)CCCCC[N+]2=C(/C=C/C=C/C=C3/Cc4cc(S(=O)(=O)O)ccc4N3CC)Cc3cc(S(=O)(=O)[O-])ccc32)C1=O)C(=O)NCC(=O)NC(CO)C(=O)NCCCOCCOCCOCCCNC(=O)COCC(N)=O)OC(=O)CCCCCCCCCCCCCCC (centres undefined) | 34 nM | 67 nM | 11 nM

Reference: BindingDB's records for doi:10.1021/jm301002f (H. Lee Moffitt Cancer Center and Research Institute, 2012)
